Laboratory results as given in ChEMBL document CHEMBL1129568, “Structure-activity relationships of the antimalarial agent artemisinin. 3. Total synthesis of (+)-13-carbaartemisinin and related tetra- and tricyclic structures” (J Med Chem, 1996).
≈ marks a conversion by molar mass, not a printed value.

What was measured:
Plasmodium falciparum [1] = test: In vitro antimalarial activity for Plasmodium falciparum W2; type: functional, organism-based
Plasmodium falciparum [2] = test: In vitro antimalarial activity for Plasmodium falciparum D6; type: functional, organism-based
Plasmodium falciparum [3] = test: In vitro antimalarial activity for Plasmodium falciparum W2; Not active; type: functional, organism-based
Plasmodium falciparum [4] = test: In vitro antimalarial activity for Plasmodium falciparum D6 in LDH […] assay; type: functional, organism-based
Summary of the method: (§1)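 In vitro test against P. falciparum D-6 or W-2 using Makler's parasite lactate dehydrogenase (pLDH) assay, which reads out parasite pLDH enzyme activity. Run at the University of Mississippi.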

Plasmodium falciparum [5] = test: In vitro antimalarial activity for Plasmodium falciparum W2 in LDH […] assay; type: functional, organism-based; summary of the method: as §1
Plasmodium falciparum [6] = test: In vitro antimalarial activity against Plasmodium falciparum D6 relative to artemisinin; type: functional
Summary of the method: (§2)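 Relative potency is the artemisinin IC50 divided by the analog IC50, × 100%, with artemisinin set at 100%. Tested in vitro against P. falciparum D-6 or W-2.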

Plasmodium falciparum [7] = test: In vitro antimalarial activity against Plasmodium falciparum W-2 relative to artemisinin; type: functional; summary of the method: as §2
Plasmodium falciparum [8] = test: In vitro antimalarial activity for Plasmodium falciparum D6; Not active; type: functional, organism-based

Row | Structure (SMILES) | IC50 (Plasmodium falciparum [1]) | IC50 (Plasmodium falciparum [2]) | IC50 (Plasmodium falciparum [3]) | IC50 (Plasmodium falciparum [4]) | IC50 (Plasmodium falciparum [5]) | Relative activity (Plasmodium falciparum [6]) | Relative activity (Plasmodium falciparum [7]) | IC50 (Plasmodium falciparum [8])
1 | C[C@@H]1CC[C@@H]([C@@H](C)COCc2ccccc2)[C@@]23CC[C@@](C)(CC[C@@H]12)OO3 | 0.66 µg/mL (≈ 1.84 µM) | 0.29 µg/mL (≈ 0.809 µM) |  |  |  |  |  | 
2 | C[C@@H]1CC[C@@H]([C@@H](C)CO)[C@@]23C=C[C@@](C)(CC[C@@H]12)OO3 |  | 1 µg/mL (≈ 3.75 µM) | Not Active |  |  |  |  | 
3 | C[C@@H]1CC[C@H]2[C@@H](C)C(=O)O[C@@H]3O[C@@]4(C)CC[C@@H]1[C@]32OO4 [ARTEMISININ] | 0.00048 µg/mL (≈ 0.0017 µM) | 0.00097 µg/mL (≈ 0.00344 µM) |  | 0.0014 µg/mL (≈ 0.00496 µM) | 0.0022 µg/mL (≈ 0.00779 µM) | 100 | 100 | 
4 | C[C@@H]1CC[C@H]2[C@@H](C)CO[C@H]3C[C@]4(C)CC[C@@H]1[C@@]32OO4 | 0.00078 µg/mL (≈ 0.00293 µM) | 0.00172 µg/mL (≈ 0.00646 µM) |  |  |  | 53 | 58 | 
5 | C[C@@H]1CC[C@@H]([C@@H](C)CO)[C@@]23CC[C@@](C)(CC[C@@H]12)OO3 | 1.5 µg/mL (≈ 5.59 µM) | 0.3 µg/mL (≈ 1.12 µM) |  |  |  |  |  | 
6 | C[C@@H]1CC[C@@H]([C@@H](C)COCc2ccccc2)[C@@]23C=C[C@@](C)(CC[C@@H]12)OO3 |  |  | Not Active |  |  |  |  | Not Active
7 | C[C@@H]1CC[C@H]2[C@@H](C)C(=O)O[C@@H]3C[C@@]4(C)CC[C@@H]1[C@]32OO4 | 0.0126 µg/mL (≈ 0.045 µM) | 0.0388 µg/mL (≈ 0.138 µM) |  | 0.006 µg/mL (≈ 0.0214 µM) | 0.02 µg/mL (≈ 0.0713 µM) | 23.3 | 11 | 
8 | C[C@@H]1CC[C@H]2[C@@H](C)CO[C@@H]3C[C@@]4(C)CC[C@@H]1[C@]32OO4 | 0.00279 µg/mL (≈ 0.0105 µM) | 0.00287 µg/mL (≈ 0.0108 µM) |  |  |  | 32 | 16 | 
9 | COC[C@H](C)[C@@H]1CC[C@@H](C)[C@@H]2CC[C@]3(C)CC[C@@]21OO3 | 0.7 µg/mL (≈ 2.48 µM) | 0.31 µg/mL (≈ 1.1 µM) |  |  |  |  |  | 
10 | COC[C@H](C)[C@@H]1CC[C@@H](C)[C@@H]2CC[C@]3(C)C=C[C@@]21OO3 |  | 0.92 µg/mL (≈ 3.28 µM) | Not Active |  |  |  |  | 
